Data published in ChEMBL document CHEMBL1153438, “Synthesis and biological evaluation of novel conjugates of podophyllotoxin and 5-FU as antineoplastic agents” (Bioorg Med Chem, 2009).
Calls of active or inactive are those of the source. The calls are words filed in the database; no cut-off is given here.

Legend:
[1] = Octanol-water partition coefficient, log P of the compound; assay type: physicochemical
Outline: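 Octanol–water partition coefficient; each reported P is the average of three measurements.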

K562 = assay: Cytotoxicity against human K562 cells after 48 hrs by MTT assay; assay type: functional, cell-based; settings: K562, 48 h
Outline: (§1)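 MTT assay in HL-60 and K562 leukemia cells. Cells were seeded at 6000–10,000 per well, then treated in triplicate with a concentration gradient for 48 h at 37 °C. IC50 was taken from the dose–response curve as the average of triplicates.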

AGS = assay: Cytotoxicity against human AGS cells after 72 hrs by SRB method; assay type: functional, cell-based
Outline: (§2)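 SRB assay in AGS and A549 solid tumour cells. Cells were seeded at 6000–10,000 per well, then exposed in triplicate to a concentration gradient for 72 h at 37 °C. IC50 was read from the dose–response curve as the average of triplicates.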

A549 = assay: Cytotoxicity against human A549 cells after 72 hrs by SRB method; assay type: functional, cell-based; settings: A549, 72 h; outline: as §2
HL-60 = assay: Cytotoxicity against human HL60 cells after 48 hrs by MTT assay; assay type: functional, cell-based; settings: HL-60, 48 h; outline: as §1
Calf thymus DNA = assay: Binding affinity to calf thymus DNA after 24 hrs by circular dichroism; assay type: nucleic-acid assay; settings: Bos taurus
Outline: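 CT DNA dissolved and annealed in 10 mM PBS pH 7.2, then mixed with compound at 0, 10, 20 or 50 µg/mL. Mixtures were incubated 24 h at 37 °C in the dark. CD spectra were recorded from 200–320 nm in 1 cm quartz cells, with compound-only solutions in PBS as blanks.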

[2] = Stability at pH 7.4 PBS at 1 ug/ml after 8 hrs; assay type: physicochemical; settings: buffer, pH 7.4, 8 h
Outline: (§3)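 Compound (100 µg/mL stock in acetonitrile, 1.0 mL) was added to 4.0 mL preincubated human plasma, mouse plasma or pH 7.4 phosphate buffer and held at 37 °C. Protein was precipitated with cold acetonitrile and the sample centrifuged. Supernatant was analysed by C18 HPLC with CH3CN/H2O 45:55 at 1.0 mL/min.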

Plasma [3] = assay: Metabolic stability in human plasma at 1 ug/ml within 24 hrs; assay type: ADME, cell-free; outline: as §3
Plasma [4] = assay: Metabolic stability in mouse plasma at 1 ug/ml after 2 hrs; assay type: ADME, cell-free; outline: as §3
[5] = Stability at pH 7.4 PBS at 1 ug/ml within 8 hrs; assay type: physicochemical; settings: buffer, pH 7.4, 8 h; outline: as §3

Row | Structure (SMILES) | logP [1] | IC50 (K562) [µM] | IC50 (AGS) [µM] | IC50 (A549) [µM] | IC50 (HL-60) [µM] | Activity (Calf thymus DNA) | Stability [2] | Stability (Plasma [3]) | Stability (Plasma [4]) | Stability [5]
1 | COc1cc([C@@H]2c3cc4c(cc3[C@@H](N[C@@H](CC(C)C)C(=O)OCCCn3cc(F)c(=O)[nH]c3=O)[C@H]3COC(=O)[C@H]23)OCO4)cc(OC)c1O | 0.33 | 9.5 | 59.2 | 0.01 | 0.13 |  |  |  |  | 
2 | COc1cc([C@@H]2c3cc4c(cc3[C@@H](N[C@H](C(=O)OCCCn3cc(F)c(=O)[nH]c3=O)C(C)C)[C@H]3COC(=O)[C@H]23)OCO4)cc(OC)c1O | 0.34 | 13.5 | 62.5 | 1.92 | 5.8 |  |  |  |  | 
3 | COc1cc([C@@H]2c3cc4c(cc3[C@H](O)[C@H]3COC(=O)[C@H]23)OCO4)cc(OC)c1OC [PODOFILOX] | 0.69 | > 100 | 50.8 | 7.38 | 2.75 |  |  |  |  | 
4 | COc1cc([C@@H]2c3cc4c(cc3[C@@H](N[C@@H](CC(C)C)C(=O)OCCCCCn3cc(F)c(=O)[nH]c3=O)[C@H]3COC(=O)[C@H]23)OCO4)cc(OC)c1O | 0.51 | 6 | 23.5 | 0.53 | 0.31 |  |  |  |  | 
5 | COc1cc([C@@H]2c3cc4c(cc3[C@@H](N[C@@H](Cc3ccccc3)C(=O)OCCCCCn3cc(F)c(=O)[nH]c3=O)[C@H]3COC(=O)[C@H]23)OCO4)cc(OC)c1O | 0.29 | 13.2 | 38.8 | < 0.01 | 0.04 | Active | Unstable | Stable | Unstable | Stable
6 | COc1cc([C@@H]2c3cc4c(cc3[C@@H](N[C@@H](Cc3ccccc3)C(=O)OCCCCn3cc(F)c(=O)[nH]c3=O)[C@H]3COC(=O)[C@H]23)OCO4)cc(OC)c1O | 0.43 | 9.2 | 23.7 | 0.3 | 0.42 |  |  |  |  | 
7 | CC[C@H](C)[C@H](N[C@@H]1c2cc3c(cc2[C@@H](c2cc(OC)c(O)c(OC)c2)[C@H]2C(=O)OC[C@@H]21)OCO3)C(=O)OCCCn1cc(F)c(=O)[nH]c1=O | 0.59 | 5.1 | 56.2 | 0.18 | 0.24 |  |  |  |  | 
8 | COc1cc([C@@H]2c3cc4c(cc3[C@@H](N[C@@H](Cc3ccc(O)cc3)C(=O)OCCCn3cc(F)c(=O)[nH]c3=O)[C@H]3COC(=O)[C@H]23)OCO4)cc(OC)c1O | 0.07 | 28.6 | 115 | 21.7 | 26.6 |  |  |  |  | 
9 | COc1cc([C@@H]2c3cc4c(cc3[C@@H](N[C@H](C(=O)OCCCn3cc(F)c(=O)[nH]c3=O)[C@@H](C)O)[C@H]3COC(=O)[C@H]23)OCO4)cc(OC)c1O | -0.12 | 30.8 | 141 | 6.95 | 23.2 |  |  |  |  | 
10 | COc1cc([C@@H]2c3cc4c(cc3[C@@H](N[C@@H](Cc3ccccc3)C(=O)OCCCn3cc(F)c(=O)[nH]c3=O)[C@H]3COC(=O)[C@H]23)OCO4)cc(OC)c1O | 0.65 | 5.8 | 23.6 | 0.48 | 0.31 |  |  |  |  | 
11 | COc1cc([C@@H]2c3cc4c(cc3[C@@H](N[C@@H](CCSC)C(=O)OCCCn3cc(F)c(=O)[nH]c3=O)[C@H]3COC(=O)[C@H]23)OCO4)cc(OC)c1O | 0.23 | 8.8 | 24.8 | 0.29 | 0.99 |  |  |  |  | 
12 | O=c1[nH]cc(F)c(=O)[nH]1 [FLUOROURACIL] |  | > 100 | > 100 |  |  |  |  |  |  | 
13 | COc1cc([C@@H]2c3cc4c(cc3[C@@H](N[C@@H](C)C(=O)OCCCn3cc(F)c(=O)[nH]c3=O)[C@H]3COC(=O)[C@H]23)OCO4)cc(OC)c1O | -0.07 | 19.5 | 40.4 | 2.59 | 22.3 |  |  |  |  | 
14 | COc1cc([C@@H]2c3cc4c(cc3[C@@H](N[C@@H](CC(C)C)C(=O)OCCCCn3cc(F)c(=O)[nH]c3=O)[C@H]3COC(=O)[C@H]23)OCO4)cc(OC)c1O | 0.35 | 5.3 | 34.5 | < 0.01 | 0.73 |  |  |  |  | 
